Legend:
Adenosine receptor A1 [1] = biological target: T1, Adenosine receptor A1 (Rattus norvegicus, UniProt P25099); test: Displacement of [3H]CCPA from adenosine A1 receptor in rat brain cortex; assay type: tissue-based
T1 sequence (P25099 whole entry): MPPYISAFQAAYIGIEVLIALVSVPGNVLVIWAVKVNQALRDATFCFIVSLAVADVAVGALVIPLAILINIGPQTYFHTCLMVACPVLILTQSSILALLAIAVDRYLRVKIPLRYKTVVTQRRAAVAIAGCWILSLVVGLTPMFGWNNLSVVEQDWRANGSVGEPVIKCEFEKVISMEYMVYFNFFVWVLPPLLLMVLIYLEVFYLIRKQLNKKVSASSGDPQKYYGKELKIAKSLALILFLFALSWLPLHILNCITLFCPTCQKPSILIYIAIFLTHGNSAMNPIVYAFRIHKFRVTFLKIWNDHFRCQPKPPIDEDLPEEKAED
How it was run: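 Radioligand binding to rat A1 receptors in rat brain cortical membrane preparations. Values are given as Ki, or as % inhibition of radioligand binding at the indicated concentration.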

[2] = biological target: T2, Amine oxidase [flavin-containing] A (Homo sapiens, UniProt P21397); test: Inhibition of human MAO-A
T2 sequence (P21397 whole entry): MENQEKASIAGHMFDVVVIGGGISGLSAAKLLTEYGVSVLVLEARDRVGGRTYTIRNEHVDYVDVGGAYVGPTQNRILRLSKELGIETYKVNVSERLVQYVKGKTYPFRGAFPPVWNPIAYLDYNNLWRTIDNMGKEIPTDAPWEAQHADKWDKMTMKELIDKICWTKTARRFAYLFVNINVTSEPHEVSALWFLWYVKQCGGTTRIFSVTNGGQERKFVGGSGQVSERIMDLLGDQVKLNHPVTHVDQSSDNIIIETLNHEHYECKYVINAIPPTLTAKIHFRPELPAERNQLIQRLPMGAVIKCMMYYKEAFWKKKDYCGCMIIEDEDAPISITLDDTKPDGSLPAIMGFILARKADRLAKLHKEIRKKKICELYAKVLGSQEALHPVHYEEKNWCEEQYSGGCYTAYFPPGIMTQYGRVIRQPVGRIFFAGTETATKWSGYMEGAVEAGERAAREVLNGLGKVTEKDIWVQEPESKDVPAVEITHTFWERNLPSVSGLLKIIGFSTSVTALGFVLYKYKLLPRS
How it was run: (§1)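 Human MAO-A and MAO-B inhibition, screened first at a test concentration of 10 µM.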

Adenosine receptor A3 [3] = biological target: T3, Adenosine receptor A3 (Homo sapiens, UniProt P0DMS8); test: Displacement of [3H]PSB-11 from human adenosine A3 receptor expressed in CHO cells; assay type: cell-based
T3 sequence (P0DMS8 whole entry): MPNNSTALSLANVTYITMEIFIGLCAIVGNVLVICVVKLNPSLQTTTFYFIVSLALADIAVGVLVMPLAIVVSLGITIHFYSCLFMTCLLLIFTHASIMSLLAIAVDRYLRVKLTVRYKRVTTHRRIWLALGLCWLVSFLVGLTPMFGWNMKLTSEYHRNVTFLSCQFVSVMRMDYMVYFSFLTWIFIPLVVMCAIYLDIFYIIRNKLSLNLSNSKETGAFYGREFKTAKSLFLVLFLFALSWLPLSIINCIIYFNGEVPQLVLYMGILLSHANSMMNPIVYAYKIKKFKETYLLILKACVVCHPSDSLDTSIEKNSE

Adenosine receptor A1 [4] = biological target: T1, Adenosine receptor A1; test: Binding affinity to rat adenosine A1 receptor
Adenosine receptor A2a [5] = biological target: T4, Adenosine receptor A2a (Rattus norvegicus, UniProt P30543); test: Displacement of [3H]MSX-2 from adenosine A2A receptor in rat brain striatum; assay type: tissue-based
T4 sequence (P30543 whole entry): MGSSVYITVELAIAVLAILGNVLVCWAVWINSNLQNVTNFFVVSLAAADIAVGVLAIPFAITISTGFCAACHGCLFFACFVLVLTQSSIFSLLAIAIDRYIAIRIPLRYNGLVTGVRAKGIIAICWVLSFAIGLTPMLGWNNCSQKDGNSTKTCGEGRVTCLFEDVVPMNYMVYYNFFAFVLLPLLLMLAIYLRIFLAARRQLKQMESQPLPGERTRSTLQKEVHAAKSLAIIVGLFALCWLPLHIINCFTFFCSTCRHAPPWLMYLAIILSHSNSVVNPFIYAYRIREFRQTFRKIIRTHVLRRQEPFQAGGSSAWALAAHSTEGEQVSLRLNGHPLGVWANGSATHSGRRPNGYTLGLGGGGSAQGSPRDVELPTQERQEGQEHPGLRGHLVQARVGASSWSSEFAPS

[6] = biological target: T5, MAO-A (amine oxidase [flavin-containing] A) (Homo sapiens, UniProt P21397); test: Inhibition of human MAO-A at 10 uM relative to control; how it was run: as §1
T5 sequence (P21397 whole entry): T2 sequence (P21397 whole entry)

Adenosine receptor A2a [7] = biological target: T4, Adenosine receptor A2a; test: Binding affinity to rat adenosine A2A receptor
[8] = biological target: T6, Amine oxidase [flavin-containing] B (Homo sapiens, UniProt P27338); test: Inhibition of human MAO-B
T6 sequence (P27338 whole entry): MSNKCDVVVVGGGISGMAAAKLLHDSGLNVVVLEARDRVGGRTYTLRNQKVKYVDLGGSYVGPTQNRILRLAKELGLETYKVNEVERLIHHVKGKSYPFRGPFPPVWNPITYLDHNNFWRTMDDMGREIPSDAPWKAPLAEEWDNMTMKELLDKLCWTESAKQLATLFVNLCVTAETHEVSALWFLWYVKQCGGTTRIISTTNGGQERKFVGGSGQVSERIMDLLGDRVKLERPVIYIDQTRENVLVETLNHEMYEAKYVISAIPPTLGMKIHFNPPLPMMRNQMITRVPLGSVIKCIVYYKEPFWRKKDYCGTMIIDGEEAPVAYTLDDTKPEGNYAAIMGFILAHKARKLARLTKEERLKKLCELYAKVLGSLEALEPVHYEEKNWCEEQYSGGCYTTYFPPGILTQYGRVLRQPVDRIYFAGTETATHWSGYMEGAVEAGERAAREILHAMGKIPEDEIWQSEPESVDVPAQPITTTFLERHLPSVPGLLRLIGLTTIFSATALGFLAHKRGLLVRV

Adenosine receptor A3 [9] = biological target: T7, Adenosine receptor A3 (Rattus norvegicus, UniProt P28647); test: Binding affinity to rat adenosine A3 receptor
T7 sequence (P28647 whole entry): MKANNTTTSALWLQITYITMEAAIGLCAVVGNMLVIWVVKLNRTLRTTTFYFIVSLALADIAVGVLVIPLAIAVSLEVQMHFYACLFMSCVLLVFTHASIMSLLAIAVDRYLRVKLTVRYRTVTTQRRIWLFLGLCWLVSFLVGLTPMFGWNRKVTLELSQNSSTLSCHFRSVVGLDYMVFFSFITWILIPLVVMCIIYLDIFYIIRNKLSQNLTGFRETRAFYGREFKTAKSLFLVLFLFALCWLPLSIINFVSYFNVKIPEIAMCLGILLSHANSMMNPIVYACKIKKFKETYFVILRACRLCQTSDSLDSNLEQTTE

Adenosine receptor A2a [10] = biological target: T8, Adenosine receptor A2a (Homo sapiens, UniProt P29274); test: Displacement of [3H]MSX-2 from human adenosine A2A receptor expressed in CHO cells; assay type: cell-based
T8 sequence (P29274 whole entry): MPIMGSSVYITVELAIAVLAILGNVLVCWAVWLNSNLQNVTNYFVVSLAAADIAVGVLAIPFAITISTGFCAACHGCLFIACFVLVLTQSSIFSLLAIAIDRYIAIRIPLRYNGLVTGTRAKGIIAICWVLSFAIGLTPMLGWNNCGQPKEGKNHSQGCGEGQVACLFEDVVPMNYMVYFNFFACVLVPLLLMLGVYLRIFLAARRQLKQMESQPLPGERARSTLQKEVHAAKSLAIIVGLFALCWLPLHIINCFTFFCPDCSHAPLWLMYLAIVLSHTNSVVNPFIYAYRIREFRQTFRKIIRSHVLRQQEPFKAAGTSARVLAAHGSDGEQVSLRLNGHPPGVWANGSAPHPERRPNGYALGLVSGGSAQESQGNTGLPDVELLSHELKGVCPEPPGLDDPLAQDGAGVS
How it was run: (§2)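 Radioligand binding to human receptors recombinantly expressed in Chinese hamster ovary (CHO) cells. Results are Ki, or % inhibition of radioligand binding at the indicated concentration.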

Adenosine receptor A2b [11] = biological target: T9, Adenosine receptor A2b (Homo sapiens, UniProt P29275); test: Binding affinity to human adenosine A2B receptor
T9 sequence (P29275 whole entry): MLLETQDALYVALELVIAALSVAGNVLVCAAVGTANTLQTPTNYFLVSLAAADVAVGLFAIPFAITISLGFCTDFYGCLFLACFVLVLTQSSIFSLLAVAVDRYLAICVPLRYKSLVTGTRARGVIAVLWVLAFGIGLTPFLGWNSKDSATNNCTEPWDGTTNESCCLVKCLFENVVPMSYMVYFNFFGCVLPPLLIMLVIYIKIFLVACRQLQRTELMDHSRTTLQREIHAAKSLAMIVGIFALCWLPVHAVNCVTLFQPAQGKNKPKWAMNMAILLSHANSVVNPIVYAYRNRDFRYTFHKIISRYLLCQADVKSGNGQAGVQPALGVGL

Adenosine receptor A1 [12] = biological target: T10, Adenosine receptor A1 (Homo sapiens, UniProt P30542); test: Displacement of [3H]CCPA from human adenosine A1 receptor expressed in CHO cells; assay type: cell-based; how it was run: as §2
T10 sequence (P30542 whole entry): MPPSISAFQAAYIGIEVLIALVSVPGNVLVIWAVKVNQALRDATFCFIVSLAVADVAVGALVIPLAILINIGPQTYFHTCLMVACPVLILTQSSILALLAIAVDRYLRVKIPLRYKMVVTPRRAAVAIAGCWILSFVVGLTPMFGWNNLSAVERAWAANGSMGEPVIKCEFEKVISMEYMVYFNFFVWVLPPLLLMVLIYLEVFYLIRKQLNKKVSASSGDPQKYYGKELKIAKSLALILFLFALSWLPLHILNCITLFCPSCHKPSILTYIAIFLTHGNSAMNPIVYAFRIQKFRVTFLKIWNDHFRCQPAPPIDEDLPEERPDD

Adenosine receptor A2b [13] = biological target: T9, Adenosine receptor A2b; test: Displacement of [3H]PSB-603 from human adenosine A2B receptor
Adenosine receptor A1 [14] = biological target: T10, Adenosine receptor A1; test: Binding affinity to human adenosine A1 receptor
Adenosine receptor A2a [15] = biological target: T8, Adenosine receptor A2a; test: Binding affinity to human adenosine A2A receptor
Adenosine receptor A3 [16] = biological target: T3, Adenosine receptor A3; test: Binding affinity to human adenosine A3 receptor

SMILES	Ki (Adenosine receptor A1 [1])	IC50 [2]	Ki (Adenosine receptor A3 [3])	Ki (Adenosine receptor A1 [4])	Ki (Adenosine receptor A2a [5])	inhibition at 10 µM [6]	Ki (Adenosine receptor A2a [7])	IC50 [8]	Ki (Adenosine receptor A3 [9])	Ki (Adenosine receptor A2a [10])	Ki (Adenosine receptor A2b [11])	Ki (Adenosine receptor A1 [12])	Ki (Adenosine receptor A2b [13])	Ki (Adenosine receptor A1 [14])	Ki (Adenosine receptor A2a [15])	Ki (Adenosine receptor A3 [16])
C#CCn1c(=O)c2c(ncn2C)n(C)c1=O	11 µM	> 10 µM	> 10 µM	11 µM	5.6 µM	3%	5.6 µM	> 10 µM	> 10 µM							
Cn1c(=O)c2c(nc3n2CCCN3c2ccc(F)cc2)n(C)c1=O	> 25 µM		13.3 µM	> 25 µM			0.147 µM			1.18 µM	10 µM	16.7 µM	10 µM	16.7 µM	1.88 µM	13.3 µM
